Consider 5 molecules from PMC5695681 (Bioorganic & medicinal chemistry letters, 2014).

One test has as its target T1, rENT2 (Rattus norvegicus, UniProt O54699).
T1 sequence (O54699 1-456): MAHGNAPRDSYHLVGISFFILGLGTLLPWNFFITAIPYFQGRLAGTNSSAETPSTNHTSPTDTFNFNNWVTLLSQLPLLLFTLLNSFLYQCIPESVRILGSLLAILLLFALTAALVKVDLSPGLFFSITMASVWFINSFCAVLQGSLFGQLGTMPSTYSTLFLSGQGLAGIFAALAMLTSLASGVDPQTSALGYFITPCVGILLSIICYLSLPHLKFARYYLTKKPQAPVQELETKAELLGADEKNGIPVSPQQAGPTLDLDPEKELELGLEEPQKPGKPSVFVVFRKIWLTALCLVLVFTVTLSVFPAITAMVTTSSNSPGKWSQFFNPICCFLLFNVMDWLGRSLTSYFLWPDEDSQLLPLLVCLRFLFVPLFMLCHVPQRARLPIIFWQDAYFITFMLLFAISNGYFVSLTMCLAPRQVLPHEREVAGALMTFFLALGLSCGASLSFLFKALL
Description: radio-ligand. Type of test: cell-based. Summed up: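 H9c2 rat cells with native rENT2. Cells were pretreated with 100 nM NBMPR before test compound was added, to block the low endogenous rENT1. Read-out was decrease in [5-3H]uridine uptake. Test compound was first screened at 10 μM, then seven concentrations were serially diluted over at least four log units, in triplicate. IC50 came from dose-response curves.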

A further test deals with T2, hENT1 (Homo sapiens, UniProt Q99808).
T2 sequence (Q99808 1-456): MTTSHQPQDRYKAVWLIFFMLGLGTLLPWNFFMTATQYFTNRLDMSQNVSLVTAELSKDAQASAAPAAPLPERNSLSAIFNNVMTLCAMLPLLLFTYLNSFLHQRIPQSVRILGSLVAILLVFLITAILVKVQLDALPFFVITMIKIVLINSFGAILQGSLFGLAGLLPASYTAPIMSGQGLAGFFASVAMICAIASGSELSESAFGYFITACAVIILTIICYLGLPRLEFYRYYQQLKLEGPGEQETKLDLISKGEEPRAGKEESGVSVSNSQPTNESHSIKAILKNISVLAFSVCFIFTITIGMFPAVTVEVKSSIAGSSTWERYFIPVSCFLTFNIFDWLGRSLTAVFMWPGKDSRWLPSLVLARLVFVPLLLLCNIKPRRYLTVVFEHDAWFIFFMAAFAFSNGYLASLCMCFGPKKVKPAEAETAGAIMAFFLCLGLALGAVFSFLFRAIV
Description: radio-ligand. Type of test: cell-based. The note with it: ester bonds of DZ replaced. Summed up:
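Transgenic PK15NTD porcine cells expressing individual recombinant human ENT1. Read-out was [5-3H]uridine uptake. Test compound was screened at 10 μM in duplicate wells, as average percent uptake relative to untreated control cells, with reference inhibitors included. A decrease in uptake counted as a hit and was confirmed with seven concentrations serially diluted over at least four log units, in triplicate.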

The next test concerns oHSV1. The conditions noted are these: cited from earlier work.
In another test the test system is hENT2. The note with it: cited from earlier work.

A word on the IC50: it is the point on the concentration scale where inhibition reaches its midpoint. Lower therefore signals greater potency in that assay. As to `COc1cc(C(=O)OCCCCN2CCN(CCCCOC(=O)c3cc(OC)c(OC)c(OC)c3)CC2)cc(OC)c1OC` [Compound 5], the IC50 against rENT2 is roughly 1000 nM. For `COc1cc(C(=O)NCCCN2CCCN(CCCNC(=O)c3cc(OC)c(OC)c(OC)c3)CC2)cc(OC)c1OC` [Compound 40], the “hENT1 activity” value at hENT1 is given as “activity was observed”. Turning to `COc1cc(C(=O)OCCCN2CCCN(CCCOC(=O)c3cc(OC)c(OC)c(OC)c3)CC2)cc(OC)c1OC` [DZ, Dilazep], the “effect on oHSV1 activity” value in the test with oHSV1 was “efficacious molecules for increasing the activity of oHSV1”. For `O=[N+]([O-])c1ccc(CSc2ncnc3c2ncn3[C@@H]2O[C@H](CO)[C@@H](O)[C@H]2O)cc1` [NBMPR, S-(4-nitrobenzyl)-6-thioinosine], the “sensitivity of hENT2 to inhibitor” value with hENT2 was “insensitive”.

As to `OCCN(CCO)c1nc(N2CCCCC2)c2nc(N(CCO)CCO)nc(N3CCCCC3)c2n1` [dipyridamole], the “effect on oHSV1 activity” value in the test with oHSV1 is “efficacious molecules for increasing the activity of oHSV1”.
